Test results as given in ChEMBL document CHEMBL1152957, “Synthesis and biological evaluation of novel 4-azaindolyl-indolyl-maleimides as glycogen synthase kinase-3beta (GSK-3beta) inhibitors” (Bioorg Med Chem, 2009).
Active and inactive are the calls of the source. No cut-off for these calls is given here.

Assays:
[1] = molecular target: T1, Glycogen synthase kinase-3 beta (Homo sapiens, UniProt P49841); assay: Inhibition of recombinant GST-GSK3beta expressed in Escherichia coli BL21 (DE3)
Target sequence in this assay (P49841 whole entry): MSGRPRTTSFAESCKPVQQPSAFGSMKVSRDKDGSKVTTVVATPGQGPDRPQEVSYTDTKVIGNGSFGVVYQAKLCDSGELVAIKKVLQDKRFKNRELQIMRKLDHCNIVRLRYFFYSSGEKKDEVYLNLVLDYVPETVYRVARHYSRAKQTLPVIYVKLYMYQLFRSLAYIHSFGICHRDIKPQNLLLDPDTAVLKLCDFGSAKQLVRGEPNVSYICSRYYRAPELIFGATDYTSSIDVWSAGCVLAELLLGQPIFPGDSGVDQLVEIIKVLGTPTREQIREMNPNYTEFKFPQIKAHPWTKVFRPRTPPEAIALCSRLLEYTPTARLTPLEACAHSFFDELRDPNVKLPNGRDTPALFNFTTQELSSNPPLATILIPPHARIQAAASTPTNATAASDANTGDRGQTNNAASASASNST

[2] = molecular target: T1, Glycogen synthase kinase-3 beta; assay: Inhibition of GSK3-beta in human SH-Sy5Y cells assessed as reduction of amyloid beta (25-35)-induced Tau hyperphosphorylation at Ser396 at 10 uM treated 1 hr before amyloid beta (25-35) challenge measured after 6 hrs by Western blotting; assay type: cell-based
In short: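 SH-SY5Y cells from ATCC kept in 1:1 DMEM:Ham's F12 with 10% FBS and penicillin/streptomycin under 5% CO2. Grown to about 80% confluence and serum-starved 12 h. Inhibitor added for 1 h, then amyloid beta 25–35 for 6 h. Lysed in SDS loading buffer and run on 10% SDS-PAGE. Western blot on PVDF with rabbit anti-Tau pS396 and ECL detection.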
Target sequence in this assay (P49841 whole entry, looked up): as the sequence (P49841 whole entry) above

[3] = molecular target: T2, Protein kinase C epsilon type (Homo sapiens, UniProt Q02156); assay: Inhibition of recombinant PKCE expressed in Bac-to Bac baculovirus system
T2 sequence (Q02156 whole entry): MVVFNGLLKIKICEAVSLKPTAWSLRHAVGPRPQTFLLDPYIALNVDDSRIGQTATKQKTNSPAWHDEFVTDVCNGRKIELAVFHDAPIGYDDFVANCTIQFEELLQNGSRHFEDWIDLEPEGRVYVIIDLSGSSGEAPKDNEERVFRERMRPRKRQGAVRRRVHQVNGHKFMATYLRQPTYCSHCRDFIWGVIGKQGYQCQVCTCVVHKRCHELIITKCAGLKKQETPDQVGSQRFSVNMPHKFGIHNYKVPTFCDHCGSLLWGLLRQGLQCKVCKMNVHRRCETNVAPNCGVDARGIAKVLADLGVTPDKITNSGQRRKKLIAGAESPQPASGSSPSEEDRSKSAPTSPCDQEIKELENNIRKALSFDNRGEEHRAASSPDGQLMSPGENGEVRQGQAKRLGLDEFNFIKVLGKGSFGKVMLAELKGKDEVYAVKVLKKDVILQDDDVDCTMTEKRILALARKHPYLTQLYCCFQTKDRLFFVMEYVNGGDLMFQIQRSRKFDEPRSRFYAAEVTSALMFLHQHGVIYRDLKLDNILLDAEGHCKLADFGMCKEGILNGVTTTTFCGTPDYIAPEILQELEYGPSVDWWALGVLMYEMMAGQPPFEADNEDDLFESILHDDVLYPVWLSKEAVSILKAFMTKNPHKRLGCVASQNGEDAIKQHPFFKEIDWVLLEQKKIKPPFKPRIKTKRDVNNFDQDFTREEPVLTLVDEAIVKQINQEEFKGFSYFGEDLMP

[4] = molecular target: T3, Inhibitor of nuclear factor kappa-B kinase subunit beta (Homo sapiens, UniProt O14920); assay: Inhibition of recombinant IKK2 expressed in Bac-to Bac baculovirus system
T3 sequence (O14920 whole entry): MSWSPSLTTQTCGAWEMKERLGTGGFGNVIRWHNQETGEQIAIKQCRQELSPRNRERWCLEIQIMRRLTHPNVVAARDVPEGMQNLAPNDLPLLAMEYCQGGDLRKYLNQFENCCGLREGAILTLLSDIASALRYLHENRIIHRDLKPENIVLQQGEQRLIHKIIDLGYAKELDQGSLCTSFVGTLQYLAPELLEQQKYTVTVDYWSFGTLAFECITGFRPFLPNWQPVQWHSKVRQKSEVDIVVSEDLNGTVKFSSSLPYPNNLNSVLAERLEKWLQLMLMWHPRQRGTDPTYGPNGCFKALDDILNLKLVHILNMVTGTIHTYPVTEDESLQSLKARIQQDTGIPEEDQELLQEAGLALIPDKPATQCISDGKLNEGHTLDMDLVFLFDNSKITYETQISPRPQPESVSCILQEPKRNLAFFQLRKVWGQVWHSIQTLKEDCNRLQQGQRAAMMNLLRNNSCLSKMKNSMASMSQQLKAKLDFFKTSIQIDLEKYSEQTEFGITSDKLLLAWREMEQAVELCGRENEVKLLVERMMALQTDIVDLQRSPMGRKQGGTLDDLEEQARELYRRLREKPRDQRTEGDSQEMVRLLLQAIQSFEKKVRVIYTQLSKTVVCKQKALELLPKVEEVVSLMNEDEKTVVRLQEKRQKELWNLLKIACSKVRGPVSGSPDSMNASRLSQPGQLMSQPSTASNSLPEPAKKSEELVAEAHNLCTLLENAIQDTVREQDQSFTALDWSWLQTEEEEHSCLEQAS

Aurora kinase A = molecular target: T4, Aurora kinase A (Homo sapiens, UniProt O14965); assay: Inhibition of recombinant Aurora A expressed in Escherichia coli
T4 sequence (O14965 whole entry): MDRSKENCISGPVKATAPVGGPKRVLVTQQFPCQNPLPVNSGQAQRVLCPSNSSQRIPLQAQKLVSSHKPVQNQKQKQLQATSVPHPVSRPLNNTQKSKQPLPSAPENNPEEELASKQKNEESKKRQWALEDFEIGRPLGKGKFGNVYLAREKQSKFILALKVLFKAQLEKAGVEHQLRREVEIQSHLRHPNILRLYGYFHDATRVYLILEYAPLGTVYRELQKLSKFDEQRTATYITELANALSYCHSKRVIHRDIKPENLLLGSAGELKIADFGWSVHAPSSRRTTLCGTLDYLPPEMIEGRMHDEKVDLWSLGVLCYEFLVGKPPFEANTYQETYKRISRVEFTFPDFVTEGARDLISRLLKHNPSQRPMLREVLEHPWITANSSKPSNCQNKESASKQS

[5] = molecular target: Dual specificity mitogen-activated protein kinase kinase 1 (Homo sapiens, UniProt Q02750); assay: Inhibition of recombinant MEK1 expressed in Escherichia coli
[6] = molecular target: Mitogen-activated protein kinase 3 (Homo sapiens, UniProt P27361); assay: Inhibition of recombinant ERK1 expressed in Escherichia coli
Sequence of Mitogen-activated protein kinase 3 (P27361 whole entry): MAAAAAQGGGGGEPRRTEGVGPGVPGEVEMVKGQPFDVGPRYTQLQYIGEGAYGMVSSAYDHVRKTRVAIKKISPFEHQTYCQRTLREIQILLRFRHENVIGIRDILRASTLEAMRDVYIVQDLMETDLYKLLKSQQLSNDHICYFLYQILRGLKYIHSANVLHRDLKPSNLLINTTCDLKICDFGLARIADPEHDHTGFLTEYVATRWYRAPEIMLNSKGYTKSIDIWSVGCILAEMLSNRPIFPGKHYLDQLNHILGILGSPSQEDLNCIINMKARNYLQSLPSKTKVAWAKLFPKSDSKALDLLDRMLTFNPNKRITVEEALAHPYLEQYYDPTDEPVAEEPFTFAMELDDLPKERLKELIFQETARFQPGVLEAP

Sequence of Dual specificity mitogen-activated protein kinase kinase 1 (Q02750 whole entry): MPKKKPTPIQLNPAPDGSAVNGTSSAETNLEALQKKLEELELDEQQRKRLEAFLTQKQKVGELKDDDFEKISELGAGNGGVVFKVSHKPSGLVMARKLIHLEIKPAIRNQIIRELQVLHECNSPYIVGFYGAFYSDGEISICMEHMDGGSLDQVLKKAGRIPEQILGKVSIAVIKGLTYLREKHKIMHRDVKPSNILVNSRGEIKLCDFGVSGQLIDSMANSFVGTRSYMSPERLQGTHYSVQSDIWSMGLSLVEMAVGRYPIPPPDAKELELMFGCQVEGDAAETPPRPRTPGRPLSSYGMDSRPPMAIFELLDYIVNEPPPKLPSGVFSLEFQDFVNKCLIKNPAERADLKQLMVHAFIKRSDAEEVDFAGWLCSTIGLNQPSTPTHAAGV

| SMILES | IC50 [1] [µM] | Activity [2] | other results |
| --- | --- | --- | --- |
| CN(C)CCCn1cc(C2=C(n3ccc4ncccc43)C(=O)NC2=O)c2ccc(Br)cc21 | 2.26 |  |  |
| COc1ccc2c(c1)c(C1=C(n3ccc4ncccc43)C(=O)NC1=O)cn2CCCn1ccnc1 | 0.48 | inactive |  |
| O=C1C(c2cn(CCCn3ccnc3)c3ccccc23)=C(n2ccc3ncccc32)C(=O)N1c1ccccc1 | > 73.3 |  |  |
| COc1ccc2c(c1)c(C1=C(n3ccc4ncccc43)C(=O)NC1=O)cn2CCCN(C)C | 22.5 |  |  |
| O=C1NC(=O)C(n2ccc3ncccc32)=C1c1cn(CCCn2ccnc2)c2cc(Br)ccc12 | 0.95 | inactive |  |
| CN(C)CCCn1cc(C2=C(n3ccc4ncccc43)C(=O)NC2=O)c2ccc(F)cc21 | 12.4 |  |  |
| O=C1NC(=O)C(n2ccc3ncccc32)=C1c1cn(CCCn2ccnc2)c2cc(F)ccc12 | 0.31 |  |  |
| O=C1NC(=O)C(n2ccc3ncccc32)=C1c1cn(CCCn2ccnc2)c2ccc(Br)cc12 | 0.14 | Active | IC50 [3]: > 40 µM; IC50 [4]: > 40 µM; IC50 (Aurora kinase A): > 40 µM; IC50 [5]: > 40 µM; IC50 [6]: > 40 µM |
| O=C1NC(=O)C(n2ccc3ncccc32)=C1c1c[nH]c2ccccc12 | 30.6 |  |  |
| O=C1NC(=O)C(n2ccc3ncccc32)=C1c1cn(CCCCn2ccnc2)c2ccccc12 | 0.85 | inactive |  |

Second part, led by results:

| IC50 [1] [µM] | Activity [2] | SMILES | other results |
| --- | --- | --- | --- |
| 12.4 |  | O=C1NC(=O)C(n2ccc3ncccc32)=C1c1cn(CCCN2CCCCC2)c2ccccc12 |  |
| 0.76 | Active | Cn1cc(C2=C(c3cn(CCCN4CCOCC4)c4ccccc34)C(=O)NC2=O)c2ncccc21 | IC50 [3]: > 40 µM; IC50 [4]: > 40 µM; IC50 (Aurora kinase A): > 40 µM; IC50 [5]: > 40 µM; IC50 [6]: > 40 µM |
| 0.26 | inactive | O=C1NC(=O)C(n2ccc3ncccc32)=C1c1cn(CCn2ccnc2)c2ccccc12 | IC50 [3]: > 40 µM; IC50 [4]: > 40 µM; IC50 (Aurora kinase A): > 40 µM; IC50 [5]: > 40 µM; IC50 [6]: > 40 µM |
| 0.55 |  | O=C1NC(=O)C(n2ccc3ncccc32)=C1c1cn(CCCn2ccnc2)c2ccccc12 |  |
| 0.9 |  | Cn1cc(C2=C(c3cn(CCN4CCOCC4)c4ccccc34)C(=O)NC2=O)c2ncccc21 |  |
| 1.14 |  | Cn1cc(C2=C(c3cn(CCCO)c4ccccc34)C(=O)NC2=O)c2ncccc21 |  |
| 0.66 |  | Cn1cc(C2=C(c3cn(CCCn4ccnc4)c4ccccc34)C(=O)NC2=O)c2ncccc21 |  |
| 1.79 |  | O=C1NC(=O)C(n2ccc3ncccc32)=C1c1cn(CCCN2CCOCC2)c2ccccc12 |  |
| 13.6 |  | CN(C)CCCn1cc(C2=C(n3ccc4ncccc43)C(=O)NC2=O)c2ccccc21 |  |
